# Publication PMC5564211 (European journal of medicinal chemistry, 2017)
# pIC50: −log10 of the molar value.
# Key:
# [1] = test system: α1-adrenoceptors; experiment: [3H]prazosin binding displacement; parameters: species or system mouse; conditions: [3H]prazosin displacement; for pIC50: values as rounded in text
# Outline: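 Competition binding against 1.5 nM [³H]prazosin in mouse hippocampal homogenate, with test compound added over a range of concentrations to build concentration–effect displacement curves. IC50 is derived by non-linear regression curve fitting. Each ligand's fitted curve is compared statistically with reference-ligand curves.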
# [2] = test system: mouse; experiment: Antidepressant-like activity assay; type: in vivo; conditions: mice, TST, given alone without SSRI
# Outline: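 Mice given test compound were scored for immobility time in the tail suspension test. A saline-treated group served as control. Groups were compared with saline by one-way ANOVA with Dunnett's post-hoc test, with significance set at P < 0.05.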
# [3] = test system: mouse; experiment: Locomotor activity assay; type: in vivo; conditions: mice; for effect on locomotion compared with the same dose of D-22: 1 mg/kg ip, one-way ANOVA, Dunnett's test
# [4] = test system: mouse; conditions: mice, previously published studies; cited from earlier work
Molecule,independent antidepressant-like activity (reduction in immobility time) [2],pIC50 [1],further results
"C[C@]12C[C@H](O)[C@H]3[C@@H](CCC4=CC(=O)CC[C@@]43C)[C@@H]1CC[C@@H]2C(=O)CO [Corticosterone, corticosterone, reference compound]",,,inhibition at adrenoceptors [1]: weak inhibitor
"(E)-1-Ethyl-2-((1-ethylquinolin-2(1H)-ylidene)methyl)-6-fluoro-4a,8a-dihydro quinolinium iodide [analogue 5]",impart independent antidepressant-like activity,6.52,
"(E)-1-Ethyl-2-((1-ethylquinolin-2(1H)-ylidene)methyl)-6-iodo-4a,8a-dihydro-quinolinium iodide [analogue 7]",do not impart independent antidepressant-like activity,6.15,effect on locomotion compared with the same dose of D-22 [3]: affected locomotion significantly less than D-22
"CC(C)[n+]1ccc(/C=C2/C=Cc3ccccc3N2C)c2ccccc21.O=C([O-])C(F)(F)F [analogue 2, 1-Methyl-1′-isopropyl-2,4′-cyanine trifluoroacetate]",do not impart independent antidepressant-like activity,~6.00,
"CN1/C(=C\c2cc[n+](C)c3ccccc23)C=Cc2ccccc21.O=C([O-])C(F)(F)F [analogue 1, 1,1′-Dimethyl-2,4′-cyanine trifluoroacetate]",do not impart independent antidepressant-like activity,,
"CCN1/C(=C/c2ccc3cc(Cl)ccc3[n+]2CC)C=Cc2ccccc21.[I-] [analogue 6, (E)-6-Chloro-1-ethyl-2-((1-ethylquinolin-2(1H)-ylidene)methyl)quinolinium iodide]",impart independent antidepressant-like activity,6.30,effect on locomotion compared with the same dose of D-22 [3]: affected locomotion significantly less than D-22
"CCOc1ccccc1OCCN[C@H](C)Cc1ccc(OC)c(S(N)(=O)=O)c1 [Tamsulosin, tamsulosin, reference compound]",,~8.70,
"CCN1/C(=C/c2ccc3ccccc3[n+]2CC)C=Cc2ccccc21.[I-] [D-22, decynium-22, reference compound]","none of the analogues, including D-22, displayed antidepressant-like activity",,"effect on immobility time [4]: without effect on immobility time unless paired with an SSRI; effect on locomotor activity ([3]; 0.1 mg/kg ip, p=0.44): not at 0.1 mg/kg; effect on locomotor activity ([3]; 1.0 mg/kg ip, cumulative beam breaks 60 to 120 minutes following injection): completely suppressed locomotor activity"
